Tn6 DDE FP: disrupts Tn6 cyclic peptide binding to fibrin D-Dimer-E complex; P02675; Fibrin DD(E) TRITC-Tn6 fluorescence polarization displacement; inhibition, % at 8.3 µM; actives 0.21% (n = 370,000); AID 720509;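 active = inhibition above a per-campaign cutoff: mean of compounds within control limits plus 3 SD, cut at about 15% in these data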;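 note: 0% = median of all compound wells on the plate and 100% = blocking peptide control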
Target sequence (P02675 whole entry, looked up): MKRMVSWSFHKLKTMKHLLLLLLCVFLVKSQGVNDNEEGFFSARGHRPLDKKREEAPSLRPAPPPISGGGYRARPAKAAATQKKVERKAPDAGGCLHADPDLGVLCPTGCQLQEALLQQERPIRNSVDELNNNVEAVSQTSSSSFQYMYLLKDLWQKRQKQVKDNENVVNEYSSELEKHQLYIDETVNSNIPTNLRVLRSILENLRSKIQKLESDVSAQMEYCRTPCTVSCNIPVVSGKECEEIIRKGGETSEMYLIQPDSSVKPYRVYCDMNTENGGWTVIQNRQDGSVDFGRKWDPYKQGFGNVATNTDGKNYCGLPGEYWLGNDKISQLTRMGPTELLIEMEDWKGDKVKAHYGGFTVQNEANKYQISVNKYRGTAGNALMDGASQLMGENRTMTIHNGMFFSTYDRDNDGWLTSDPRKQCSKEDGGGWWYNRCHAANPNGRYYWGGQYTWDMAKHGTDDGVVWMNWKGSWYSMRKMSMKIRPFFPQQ
Tn7 DDE FP: inhibitors of Tn7 peptide binding to human fibrin DD(E); FP displacement of FITC-Tn7 peptide from fibrin DD(E); 0% = median of compound wells per plate; inhibition, % at 8.3 µM; actives 0.13% (n = 370,000); AID 720508;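 active = inhibition above the mean of compounds falling within the control limits plus 3 SD of them, cut at about 14% in these data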;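 note: 0% = plate median of compound wells and 100% = 10 µM Aha-Tn7 peptide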
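Assay system: Fibrin-DD(E) protein isolated from polymerized human fibrin clots; read-out basis: percent inhibition; medium: Tris/NaCl/CaCl2 buffer, pH 7.8; signal: FP measurement; incubation: 10 min plus 3 h, room temperature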
CRFBP-R2 block: CRF-BP/CRF-R2 complex antagonism. inhibition, % at 11.8 µM. AID 588475. HEK293 CRF-R2/CRF-BP, CRF-induced calcium fluorescence. actives 0.59% (n = 350,000);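 active = inhibition of the ligand-induced calcium signal above about 50% at the single tested concentration, limit read from the data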
CRFR2-BP ag: CRF-BP/CRF-R2 complex agonism. HEK293 CRF-R2/CRF-BP, calcium dye fluorescence (FLIPR); percent of saturating CRF peptide response. activation, % at 13.2 µM. actives 0.46% (n = 350,000);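 active = activation of at least 50%, plus an integration ratio under a set limit after plate pattern correction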;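 note: plate controls were neutral control wells without compound for no effect and CRF at EC100 for full effect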
DDE Tn6 FP ctr: counter-screen for inhibitors of Tn6 peptide binding to fibrin DD(E). shares compounds with Tn6 DDE FP. TRITC-Tn6 fluorescence polarization displacement; 0% = median of compound wells, not DMSO. inhibition, % at 8.3 µM. actives 2% (n = 680);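 active = inhibition above the mean of test compounds lying between the control limits plus 3 SD of those, cut at about 14% in these data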;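 note: 0% = median of compound wells and 100% = wells with Aha-Tn7 blocking peptide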
DDE Tn6 confirm: DD(E)-Tn6 binding inhibition, FP confirmation. shares compounds with Tn6 DDE FP. FP displacement of TRITC-Tn6 peptide from DD(E); 0% = per-plate median of test wells. inhibition, % at 8.3 µM. actives 10% (n = 680). AID 720631;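 active = inhibition above the mean of compounds lying within the control limits plus 3 SD, cut at about 16% in these data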;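 note: 100% = high control wells holding a competing inhibitor peptide at 10 µM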
Active calls of the source: *. A selection: hits, their analogues and other compounds. The true share with any hit is near 1.3%.

How did CCC(CO)Nc1cccc2c1S(=O)(=O)N(Cc1cn(Cc3ccc(C(F)(F)F)cc3)nn1)Cc1ccccc1O2 (stereo not given) do in these assays?
Tn6 DDE FP: 0; Tn7 DDE FP: 6

What do the screens show for `COC(=O)[C@]12C=CCN1[C@H](c1ccc(C(F)(F)F)cc1)c1c(c3ccccc3n1S(=O)(=O)c1ccc(C)cc1)C2`?
Tn6 DDE FP: 17*; Tn7 DDE FP: -9; DDE Tn6 FP ctr: 2; DDE Tn6 confirm: 4

What do the screens show for `CN(c1cccnc1)c1ccc(NC(=O)Cc2c[nH]c3ccccc23)cc1-c1cccnc1F`?
Tn6 DDE FP: 2; Tn7 DDE FP: -6

How did COc1cc2oc3ccccc3c2cc1N(CC(=O)N(C)C)S(=O)(=O)c1ccc(C)cc1 do in these assays?
Tn6 DDE FP: 9; Tn7 DDE FP: 3; CRFBP-R2 block: 7; CRFR2-BP ag: 1

How did Cc1ccc(C(=O)NCC(=O)OC(C)C(=O)NC2CCCc3ccccc32)cc1 (stereo not given) do in these assays?
Tn6 DDE FP: 16*; Tn7 DDE FP: 6; CRFBP-R2 block: 3; CRFR2-BP ag: -2; DDE Tn6 FP ctr: 4; DDE Tn6 confirm: -5

Results for N#CCCCc1cn(-c2ccc(-c3noc4c3C(=O)N(CC(=O)N3CCOCC3)CC4)cc2)nn1 ?
Tn6 DDE FP: -1; Tn7 DDE FP: -2

Results for O=C(NC1CCCCCC1)C(=S)N1CCOCC1 ?
Tn6 DDE FP: -4; Tn7 DDE FP: 0; CRFBP-R2 block: -17; CRFR2-BP ag: -2

How did CCOC(=O)c1sc(-c2cccc(C(F)(F)F)c2)nc1O do in these assays?
Tn6 DDE FP: -4; Tn7 DDE FP: -1; CRFBP-R2 block: -1; CRFR2-BP ag: 6

How did COc1cc2ccccc2cc1C(=O)O do in these assays?
Tn6 DDE FP: -11; Tn7 DDE FP: 4; CRFBP-R2 block: 1; CRFR2-BP ag: 0

How did CCOC(=O)c1cccc(NC(=O)CN(C)S(=O)(=O)c2cc3ccccc3s2)c1 do in these assays?
Tn6 DDE FP: -3; Tn7 DDE FP: 5

What do the screens show for `O=C(CSc1nc2ccccc2nc1N1CCCCC1)N1CCN(S(=O)(=O)c2ccccc2)CC1`?
Tn6 DDE FP: -8; Tn7 DDE FP: -5

Results for CCC(=O)Nc1ccc(NC(=O)CSc2nnc(-c3ccc(O)cc3)n2CC2CCCO2)cc1 (stereo not given) ?
Tn6 DDE FP: 20*; Tn7 DDE FP: 1; CRFBP-R2 block: 16; CRFR2-BP ag: 1; DDE Tn6 FP ctr: 1; DDE Tn6 confirm: 1

How did C=CCn1c(CC#N)nnc1N1CCOCC1 do in these assays?
Tn6 DDE FP: 16*; Tn7 DDE FP: 5; CRFBP-R2 block: -4; CRFR2-BP ag: -1; DDE Tn6 FP ctr: 3; DDE Tn6 confirm: 1

What do the screens show for `Cc1cc2ccccc2n1CCNC(=O)Cc1cccc2ccccc12`?
Tn6 DDE FP: 46*; Tn7 DDE FP: -1; CRFBP-R2 block: -15; CRFR2-BP ag: 6; DDE Tn6 FP ctr: 12; DDE Tn6 confirm: 9

What do the screens show for `c1cc2c3c(cccc3c1)C(N1CCCCCC1)=N2`?
Tn6 DDE FP: -2; Tn7 DDE FP: 4; CRFBP-R2 block: 20; CRFR2-BP ag: 9

Results for CCc1ccc(NC(=S)Nc2cc(OC)c(NC(=O)C(C)C)cc2OC)cc1 ?
Tn6 DDE FP: 25*; Tn7 DDE FP: -5; CRFBP-R2 block: 14; CRFR2-BP ag: -1; DDE Tn6 FP ctr: 2; DDE Tn6 confirm: 2

What do the screens show for `O=C(CN1C2CCCC1CC(NC(=O)C1CCCCC1)C2)NCc1ccc(F)cc1` (stereo not given)?
Tn6 DDE FP: 16*; Tn7 DDE FP: -3; CRFBP-R2 block: -3; CRFR2-BP ag: -1; DDE Tn6 FP ctr: 1; DDE Tn6 confirm: -3

What do the screens show for `Cc1cc(N/N=C/c2ccco2)c2ccccc2n1`?
Tn6 DDE FP: 17*; Tn7 DDE FP: 6; CRFBP-R2 block: -8; CRFR2-BP ag: 3; DDE Tn6 FP ctr: 1; DDE Tn6 confirm: 0

Results for C/C(CC(=O)NCc1ccc(Cl)cc1)=N\NC(=O)c1ccccc1F ?
Tn6 DDE FP: 16*; Tn7 DDE FP: 7; CRFBP-R2 block: -18; CRFR2-BP ag: 3; DDE Tn6 FP ctr: -4; DDE Tn6 confirm: -14

Compound activity from PubChem.
